Measured values taken from ChEMBL document CHEMBL4680130, “Substituted 4-phenylthiazoles: Development of potent and selective A, A and dual A/A adenosine receptor antagonists” (Eur J Med Chem, 2020).

Assays:
[1] = target: T1, Adenosine receptor A2b (Rattus norvegicus) (UniProt P29276); assay: Displacement of [3H]PSB-603 from rat adenosine receptor A2B expressed in CHO cell membranes at 0.1 uM incubated for 75 mins by radioligand competition assay relative to control; conditions: Cell membrane
T1 sequence (whole entry): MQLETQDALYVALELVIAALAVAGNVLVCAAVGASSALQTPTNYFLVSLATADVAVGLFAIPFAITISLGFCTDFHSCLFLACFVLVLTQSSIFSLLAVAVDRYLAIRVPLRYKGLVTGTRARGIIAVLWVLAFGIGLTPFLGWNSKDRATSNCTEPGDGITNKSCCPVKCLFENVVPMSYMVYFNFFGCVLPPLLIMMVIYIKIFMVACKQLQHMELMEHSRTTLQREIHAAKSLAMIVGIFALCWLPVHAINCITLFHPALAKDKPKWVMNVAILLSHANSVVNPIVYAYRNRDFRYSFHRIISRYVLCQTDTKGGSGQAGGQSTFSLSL
Procedure, shortened: (§1)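 CHO membranes expressing human or rat A2B, [3H]PSB-603 0.3 nM. Nonspecific binding defined by 10 µM DPCPX. Preincubated 20 min with adenosine deaminase, then 75 min at rt in Tris-HCl pH 7.4 with 2.5% DMSO. Filters washed with ice-cold 50 mM Tris-HCl containing 0.1% BSA; scintillation counting.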

Adenosine receptor A3 = target: T2, Adenosine receptor A3 (Homo sapiens, UniProt P0DMS8); assay: Displacement of [3H]PSB-11 from human adenosine receptor A3 expressed in CHO cell membranes incubated for 60 mins by radioligand competition assay; parameters: species or system Cell membrane
T2 sequence (P0DMS8 whole entry): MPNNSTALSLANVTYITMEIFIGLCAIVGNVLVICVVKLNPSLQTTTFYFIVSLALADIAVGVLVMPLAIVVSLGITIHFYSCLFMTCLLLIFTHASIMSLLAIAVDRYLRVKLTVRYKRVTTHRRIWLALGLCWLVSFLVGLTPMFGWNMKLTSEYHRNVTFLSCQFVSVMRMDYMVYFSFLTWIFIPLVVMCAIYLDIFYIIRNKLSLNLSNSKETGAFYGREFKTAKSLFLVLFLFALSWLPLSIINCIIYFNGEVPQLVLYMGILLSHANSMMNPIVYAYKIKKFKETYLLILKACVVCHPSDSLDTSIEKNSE

Adenosine receptor A1 [2] = target: T3, Adenosine receptor A1 (Rattus norvegicus, UniProt P25099); assay: Displacement of [3H]DPCPX from rat adenosine receptor A1 by radioligand competition assay
T3 sequence (P25099 whole entry): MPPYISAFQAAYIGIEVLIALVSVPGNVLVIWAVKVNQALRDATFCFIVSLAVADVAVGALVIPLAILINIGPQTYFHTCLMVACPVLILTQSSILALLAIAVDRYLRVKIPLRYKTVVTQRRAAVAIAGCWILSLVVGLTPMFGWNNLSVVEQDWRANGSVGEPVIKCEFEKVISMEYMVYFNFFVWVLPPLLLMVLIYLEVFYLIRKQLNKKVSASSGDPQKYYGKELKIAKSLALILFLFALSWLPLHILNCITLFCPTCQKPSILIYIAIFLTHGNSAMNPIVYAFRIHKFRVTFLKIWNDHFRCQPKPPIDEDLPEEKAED
Procedure, shortened: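 Rat brain cortical membranes, [3H]DPCPX 0.4 nM. Nonspecific binding defined by 10 μM DPCPX. Curves run with and without 100 μM GTP. Incubation 90 min at rt in 50 mM Tris-HCl pH 7.4, after 20 min adenosine deaminase preincubation. Filtration, then scintillation counting. GTP shift is the IC50 with GTP divided by the IC50 without GTP.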

Adenosine receptor A1 [3] = target: T4, Adenosine receptor A1 (Homo sapiens, UniProt P30542); assay: Displacement of [3H]CCPA from human adenosine receptor A1 expressed in CHO cell membranes incubated for 90 mins by radioligand competition assay; parameters: species or system Cell membrane
T4 sequence (P30542 whole entry): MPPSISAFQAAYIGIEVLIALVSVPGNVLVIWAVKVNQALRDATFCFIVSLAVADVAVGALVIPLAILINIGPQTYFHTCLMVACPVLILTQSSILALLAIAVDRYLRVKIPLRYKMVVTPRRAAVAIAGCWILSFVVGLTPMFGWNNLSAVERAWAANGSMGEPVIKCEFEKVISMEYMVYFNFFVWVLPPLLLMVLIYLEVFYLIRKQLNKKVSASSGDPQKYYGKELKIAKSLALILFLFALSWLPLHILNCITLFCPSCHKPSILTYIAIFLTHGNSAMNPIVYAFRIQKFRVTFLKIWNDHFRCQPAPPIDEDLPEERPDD

[4] = target: T5, Adenosine receptor A3 (Homo sapiens) (UniProt P0DMS8); assay: Displacement of [3H]PSB-11 from human adenosine receptor A3 expressed in CHO cell membranes at 0.1 uM incubated for 60 mins by radioligand competition assay; conditions: Cell membrane, filed as antagonist, dose 0.1 µM
T5 sequence (whole entry): T2 sequence (P0DMS8 whole entry)
Procedure, shortened: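 CHO membranes expressing human A3, [3H]PSB-11 0.5 nM. Nonspecific binding defined by 100 µM R-PIA. Adenosine deaminase preincubation 20 min, then 60 min at rt in 50 mM Tris-HCl pH 7.4 with 2.5% DMSO. Filtered on GF/B, scintillation counted.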

Adenosine receptor A1 [5] = target: T3, Adenosine receptor A1; assay: Displacement of [3H]CCPA from adenosine receptor A1 in rat brain cortex membranes incubated for 90 mins by radioligand competition assay; assay type: cell membranes, Cell membrane
Adenosine receptor A2b = target: T6, Adenosine receptor A2b (Rattus norvegicus, UniProt P29276); assay: Displacement of [3H]PSB-603 from rat adenosine receptor A2B expressed in CHO cell membranes incubated for 75 mins by radioligand competition assay; parameters: species or system Cell membrane; procedure, shortened: as §1
T6 sequence (P29276 whole entry): T1 sequence (whole entry)

[6] = target: Adenosine receptor A2a (Rattus norvegicus) (UniProt P30543); assay: Displacement of [3H]MSX2 from adenosine receptor A2A in rat brain striatum membranes at 0.1 uM incubated for 30 mins by radioligand competition assay relative to control; conditions: Cell membrane
Procedure, shortened: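 A2A binding, [3H]MSX-2 1.0 nM. Membranes: rat brain striatum, or HEK293 cells expressing human A2A. Adenosine deaminase preincubation 20 min, then 30 min at rt in 50 mM Tris-HCl pH 7.4 with 2.5% DMSO. Nonspecific binding defined by 50 µM NECA. GF/B filtration, scintillation counting. Single-concentration percent inhibition, ≥3 experiments in duplicate or triplicate.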

[7] = target: T7, Adenosine receptor A3 (Rattus norvegicus) (UniProt P28647); assay: Displacement of [3H]NECA from rat adenosine receptor A3 expressed in CHO cell membranes at 0.1 uM incubated for 60 mins by radioligand competition assay relative to control; conditions: Cell membrane
T7 sequence (whole entry): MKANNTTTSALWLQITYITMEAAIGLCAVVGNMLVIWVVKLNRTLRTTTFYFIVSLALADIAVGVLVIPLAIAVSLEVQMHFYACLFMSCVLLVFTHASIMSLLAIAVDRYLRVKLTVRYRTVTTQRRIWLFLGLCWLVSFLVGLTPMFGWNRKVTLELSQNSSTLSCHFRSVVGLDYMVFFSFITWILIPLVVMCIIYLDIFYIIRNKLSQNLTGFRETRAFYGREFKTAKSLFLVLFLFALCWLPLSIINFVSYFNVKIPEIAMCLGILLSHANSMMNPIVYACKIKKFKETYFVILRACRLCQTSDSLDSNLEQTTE
Procedure, shortened: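 CHO membranes expressing rat A3, [3H]NECA 10 nM. Nonspecific binding defined by 100 µM R-PIA. Preincubated 20 min with adenosine deaminase, then 60 min at rt in 50 mM Tris-HCl pH 7.4 with 2.5% DMSO. GF/B filtration, scintillation counting.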

Adenosine receptor A2a (Rattus norvegicus), sequence (P30543 whole entry): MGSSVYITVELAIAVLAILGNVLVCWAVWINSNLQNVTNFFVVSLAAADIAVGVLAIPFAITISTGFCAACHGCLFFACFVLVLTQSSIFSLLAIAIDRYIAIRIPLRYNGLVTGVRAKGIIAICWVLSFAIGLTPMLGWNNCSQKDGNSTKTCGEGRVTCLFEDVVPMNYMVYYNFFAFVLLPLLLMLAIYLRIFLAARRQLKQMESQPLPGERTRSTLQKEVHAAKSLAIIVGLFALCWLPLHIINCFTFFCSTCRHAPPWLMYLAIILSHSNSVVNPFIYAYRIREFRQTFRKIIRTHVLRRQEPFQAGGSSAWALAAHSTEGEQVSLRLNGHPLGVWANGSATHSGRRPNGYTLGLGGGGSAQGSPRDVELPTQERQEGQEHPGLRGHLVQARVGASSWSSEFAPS

inhibition [1]: 7%
Ki (Adenosine receptor A3): > 1000 nM
Ki (Adenosine receptor A1 [2]): 0.0709 nM
Ki (Adenosine receptor A1 [3]): 9.69 nM
inhibition [4]: 45%
Ki (Adenosine receptor A1 [5]): 0.529 nM
Ki (Adenosine receptor A2b): > 100 nM
inhibition [6]: 15%
inhibition [7]: 13%
SMILES: COc1ccc(C(=O)Nc2nc(-c3ccccc3)c(C(=O)c3ccc(C)cc3)s2)cc1
